Source: ChEMBL document CHEMBL5376013, “Design, synthesis and biological evaluation of novel morpholinopyrimidine-5-carbonitrile derivatives as dual PI3K/mTOR inhibitors” (RSC Med Chem, 2024)

Columns and labels:
Type in all cases: functional
Details in all cases: read-out: GI
[1] = system: BT-549; assay: Antitumor activity against human BT-549 cells assessed as growth inhibition at 10 uM relative to control
How it was run: (§1)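 After drug addition, plates were incubated 48 h at 37 °C under 5% CO2. Adherent cells were fixed with cold TCA (10% final, 60 min, 4 °C) and suspension cells with 16% final TCA. Staining used 0.4% SRB in 1% acetic acid, solubilized in 10 mM trizma, read at A515. Percent growth was calculated from time-zero, control and treated absorbances.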

[2] = system: A498; assay: Antitumor activity against human A498 cells assessed as growth inhibition at 10 uM relative to control; how it was run: as §1
[3] = system: RXF 393; assay: Antitumor activity against human RXF 393 cells assessed as growth inhibition at 10 uM relative to control; how it was run: as §1
[4] = system: ACHN; assay: Antitumor activity against human ACHN cells assessed as growth inhibition at 10 uM relative to control; how it was run: as §1
[5] = system: MDA-MB-468; assay: Antitumor activity against human MDA-MB-468 cells assessed as growth inhibition at 10 uM relative to control; how it was run: as §1
[6] = system: M14; assay: Antitumor activity against human M14 cells assessed as growth inhibition at 10 uM relative to control; how it was run: as §1
[7] = system: MDA-MB-231; assay: Antitumor activity against human MDA-MB-231 cells assessed as growth inhibition at 10 uM relative to control; how it was run: as §1
[8] = system: OVCAR-8; assay: Antitumor activity against human OVCAR-8 cells assessed as growth inhibition at 10 uM relative to control; how it was run: as §1
[9] = system: NCI-H460; assay: Antitumor activity against human NCI-H460 cells assessed as growth inhibition at 10 uM relative to control; how it was run: as §1
[10] = system: OVCAR-4; assay: Antitumor activity against human OVCAR-4 cells assessed as growth inhibition at 10 uM relative to control; how it was run: as §1
[11] = system: KM12; assay: Antitumor activity against human KM12 cells assessed as growth inhibition at 10 uM relative to control; how it was run: as §1
[12] = system: T47D; assay: Antitumor activity against human T47D cells assessed as growth inhibition at 10 uM relative to control
How it was run: (§2)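 Drug exposure 48 h at 37 °C, 5% CO2. Adherent cells fixed with cold TCA (10% final), suspension cells with TCA (16% final). Stained with 0.4% SRB in 1% acetic acid, dissolved in 10 mM Tris, A515. Growth relative to time-zero and untreated control.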

[13] = system: HT-29; assay: Antitumor activity against human HT-29 cells assessed as growth inhibition at 10 uM relative to control; how it was run: as §1
[14] = system: UACC-257; assay: Antitumor activity against human UACC-257 cells assessed as growth inhibition at 10 uM relative to control; how it was run: as §2
[15] = system: SF-295; assay: Antitumor activity against human SF-295 cells assessed as growth inhibition at 10 uM relative to control; how it was run: as §1
[16] = system: UO-31; assay: Antitumor activity against human UO-31 cells assessed as growth inhibition at 10 uM relative to control; how it was run: as §2
[17] = system: SK-MEL-28; assay: Antitumor activity against human SK-MEL-28 cells assessed as growth inhibition at 10 uM relative to control; how it was run: as §2
[18] = system: NCI-H522; assay: Antitumor activity against human NCI-H522 cells assessed as growth inhibition at 10 uM relative to control; how it was run: as §1
[19] = system: HCT-116; assay: Antitumor activity against human HCT-116 cells assessed as growth inhibition at 10 uM relative to control; how it was run: as §1
[20] = system: HOP-92; assay: Antitumor activity against human HOP-92 cells assessed as growth inhibition at 10 uM relative to control; how it was run: as §1
[21] = system: IGROV-1; assay: Antitumor activity against human IGROV-1 cells assessed as growth inhibition at 10 uM relative to control; how it was run: as §1
[22] = system: CAKI-1; assay: Antitumor activity against human CAKI-1 cells assessed as growth inhibition at 10 uM relative to control; how it was run: as §1
[23] = system: HL-60; assay: Antitumor activity against human HL-60 cells assessed as growth inhibition at 10 uM relative to control; how it was run: as §1
[24] = system: HCT-15; assay: Antitumor activity against human HCT-15 cells assessed as growth inhibition at 10 uM relative to control; how it was run: as §1
[25] = system: MOLT-4; assay: Antitumor activity against human MOLT-4 cells assessed as growth inhibition at 10 uM relative to control; how it was run: as §1
[26] = system: SK-MEL-2; assay: Antitumor activity against human SK-MEL-2 cells assessed as growth inhibition at 10 uM relative to control; how it was run: as §1
[27] = system: OVCAR-3; assay: Antitumor activity against human OVCAR-3 cells assessed as growth inhibition at 10 uM relative to control; how it was run: as §1
[28] = system: HOP-62; assay: Antitumor activity against human HOP-62 cells assessed as growth inhibition at 10 uM relative to control; how it was run: as §1
[29] = system: NCI-H226; assay: Antitumor activity against human NCI-H226 cells assessed as growth inhibition at 10 uM relative to control; how it was run: as §1
[30] = system: SF-539; assay: Antitumor activity against human SF-539 cells assessed as growth inhibition at 10 uM relative to control; how it was run: as §1
[31] = system: DU-145; assay: Antitumor activity against human DU-145 cells assessed as growth inhibition at 10 uM relative to control; how it was run: as §1
[32] = system: SF-268; assay: Antitumor activity against human SF-268 cells assessed as growth inhibition at 10 uM relative to control; how it was run: as §1
[33] = system: SK-MEL-5; assay: Antitumor activity against human SK-MEL-5 cells assessed as growth inhibition at 10 uM relative to control; how it was run: as §2
[34] = system: U-251; assay: Antitumor activity against human U-251 cells assessed as growth inhibition at 10 uM relative to control; how it was run: as §2
[35] = system: COLO 205; assay: Antitumor activity against human COLO 205 cells assessed as growth inhibition at 10 uM relative to control; how it was run: as §1
[36] = system: PC-3; assay: Antitumor activity against human PC-3 cells assessed as growth inhibition at 10 uM relative to control; how it was run: as §1
[37] = system: 786-0; assay: Antitumor activity against human 786-0 cells assessed as growth inhibition at 10 uM relative to control; how it was run: as §1
[38] = system: NCI-H322M; assay: Antitumor activity against human NCI-H322M cells assessed as growth inhibition at 10 uM relative to control; how it was run: as §1
[39] = system: MDA-MB-435; assay: Antitumor activity against human MDA-MB-435 cells assessed as growth inhibition at 10 uM relative to control; how it was run: as §1
[40] = system: LOX IMVI; assay: Antitumor activity against human LOX IMVI cells assessed as growth inhibition at 10 uM relative to control; how it was run: as §1
[41] = system: UACC-62; assay: Antitumor activity against human UACC-62 cells assessed as growth inhibition at 10 uM relative to control; how it was run: as §2
[42] = system: SW-620; assay: Antitumor activity against human SW-620 cells assessed as growth inhibition at 10 uM relative to control; how it was run: as §2
[43] = system: EKVX; assay: Antitumor activity against human EKVX cells assessed as growth inhibition at 10 uM relative to control; how it was run: as §1
[44] = system: SN12C; assay: Antitumor activity against human SN12C cells assessed as growth inhibition at 10 uM relative to control; how it was run: as §2
[45] = system: SK-OV-3; assay: Antitumor activity against human SK-OV-3 cells assessed as growth inhibition at 10 uM relative to control; how it was run: as §2
[46] = system: SNB-75; assay: Antitumor activity against human SNB-75 cells assessed as growth inhibition at 10 uM relative to control; how it was run: as §2

COc1cc(/C=N/Nc2nc(-c3ccc(Cl)cc3)c(C#N)c(N3CCOCC3)n2)cc(OC)c1OC
inhibition of growth at 10 µM [1]: 45.7% | inhibition of growth at 10 µM [2]: 33.7% | inhibition of growth at 10 µM [3]: 30.5% | inhibition of growth at 10 µM [4]: 36.7% | inhibition of growth at 10 µM [5]: 32.1% | inhibition of growth at 10 µM [6]: 48.8% | inhibition of growth at 10 µM [7]: 27.8% | inhibition of growth at 10 µM [8]: 46.6% | inhibition of growth at 10 µM [9]: 46.2% | inhibition of growth at 10 µM [10]: 11.2% | inhibition of growth at 10 µM [11]: 31.2% | inhibition of growth at 10 µM [12]: 51.8% | inhibition of growth at 10 µM [13]: 69.3% | inhibition of growth at 10 µM [14]: < 1% | inhibition of growth at 10 µM [15]: 13.8% | inhibition of growth at 10 µM [16]: 67% | inhibition of growth at 10 µM [17]: 14.2% | inhibition of growth at 10 µM [18]: 31.4% | inhibition of growth at 10 µM [19]: 55.4% | inhibition of growth at 10 µM [20]: 59.1% | inhibition of growth at 10 µM [21]: 39.1% | inhibition of growth at 10 µM [22]: < 1% | inhibition of growth at 10 µM [23]: 40.8% | inhibition of growth at 10 µM [24]: 48% | inhibition of growth at 10 µM [25]: 65.9% | inhibition of growth at 10 µM [26]: 20.4% | inhibition of growth at 10 µM [27]: 25.9% | inhibition of growth at 10 µM [28]: 10.2% | inhibition of growth at 10 µM [29]: 59.1% | inhibition of growth at 10 µM [30]: 35.5% | inhibition of growth at 10 µM [31]: 32.2% | inhibition of growth at 10 µM [32]: 17.6% | inhibition of growth at 10 µM [33]: 71% | inhibition of growth at 10 µM [34]: 43.6% | inhibition of growth at 10 µM [35]: 46.6% | inhibition of growth at 10 µM [36]: 45.7% | inhibition of growth at 10 µM [37]: 28.3% | inhibition of growth at 10 µM [38]: 16.4% | inhibition of growth at 10 µM [39]: 20.1% | inhibition of growth at 10 µM [40]: 70% | inhibition of growth at 10 µM [41]: 31.7% | inhibition of growth at 10 µM [42]: 10.3% | inhibition of growth at 10 µM [43]: 53.7% | inhibition of growth at 10 µM [44]: 35.4% | inhibition of growth at 10 µM [45]: < 1% | inhibition of growth at 10 µM [46]: 48.9%

N#Cc1c(-c2ccc(Cl)cc2)nc(N/N=C/c2ccco2)nc1N1CCOCC1
inhibition of growth at 10 µM [1]: 41.5% | inhibition of growth at 10 µM [2]: < 1% | inhibition of growth at 10 µM [3]: < 1% | inhibition of growth at 10 µM [4]: 23.3% | inhibition of growth at 10 µM [5]: 69.1% | inhibition of growth at 10 µM [6]: 28.6% | inhibition of growth at 10 µM [7]: 25.5% | inhibition of growth at 10 µM [8]: 21.1% | inhibition of growth at 10 µM [9]: 31.8% | inhibition of growth at 10 µM [10]: 54.4% | inhibition of growth at 10 µM [11]: < 1% | inhibition of growth at 10 µM [12]: 76.8% | inhibition of growth at 10 µM [13]: 13% | inhibition of growth at 10 µM [14]: < 1% | inhibition of growth at 10 µM [15]: 26.2% | inhibition of growth at 10 µM [16]: 72.9% | inhibition of growth at 10 µM [17]: 34.1% | inhibition of growth at 10 µM [18]: 37.7% | inhibition of growth at 10 µM [19]: 23.9% | inhibition of growth at 10 µM [20]: 59.4% | inhibition of growth at 10 µM [21]: 74.2% | inhibition of growth at 10 µM [22]: < 1% | inhibition of growth at 10 µM [23]: < 1% | inhibition of growth at 10 µM [24]: 19.7% | inhibition of growth at 10 µM [25]: 17% | inhibition of growth at 10 µM [26]: 17.7% | inhibition of growth at 10 µM [27]: 33.4% | inhibition of growth at 10 µM [28]: 33.6% | inhibition of growth at 10 µM [29]: 59.4% | inhibition of growth at 10 µM [30]: 24.7% | inhibition of growth at 10 µM [31]: 14.6% | inhibition of growth at 10 µM [32]: 25.5% | inhibition of growth at 10 µM [33]: 19.1% | inhibition of growth at 10 µM [34]: < 1% | inhibition of growth at 10 µM [35]: 24.8% | inhibition of growth at 10 µM [36]: 31.7% | inhibition of growth at 10 µM [37]: 25.9% | inhibition of growth at 10 µM [38]: 30.6% | inhibition of growth at 10 µM [39]: 20.6% | inhibition of growth at 10 µM [40]: 21.3% | inhibition of growth at 10 µM [41]: 41.8% | inhibition of growth at 10 µM [42]: 17.8% | inhibition of growth at 10 µM [43]: 53.5% | inhibition of growth at 10 µM [44]: 17.9% | inhibition of growth at 10 µM [45]: 50.6% | inhibition of growth at 10 µM [46]: 89.7%
